How the values were obtained:
DC3F/AD [1] = assay: Increase in adriamycin uptake in modulator-treated cells relative to untreated cells at a concentration of 5 uM; type: functional, Cricetulus griseus
How it was run: (§1)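 DC-3F/AD or KB-A1 cells (5 × 10⁶/mL) were incubated at 37 °C for 5 h with 50 μM adriamycin plus modulator (2.5–10 μM range). ADR fluorescence of 10 000 cells was read by flow cytometry at 4 °C with 488 nm argon-laser excitation. The value is the increase in mean fluorescence of treated cells over untreated cells.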

DC3F/AD [2] = assay: In vitro activity in DC-3F/AD cell line(Ratio of IC50(actinomycin D alone) / IC50(actinomycin D + modulator) at a concentration of 5 uM
DC3F/AD [3] = assay: In vitro activity in DC-3F/AD cell line Ratio of IC50(actinomycin D alone) / IC50(actinomycin D + modulator) at a concentration of 10 uM
DC3F/AD [4] = assay: Percent of cell viability remaining after incubating with a 10 uM concentration; type: functional, Cricetulus griseus
How it was run: (§2)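 Cells were grown with modulator alone for 4 days under the same conditions as the chemosensitivity assay, and read by MTT. Viability = (absorbance with modulator/absorbance of control cells) × 100. "tox" marks viability below 25%.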

DC3F/AD [5] = assay: Increase in adriamycin uptake in modulator-treated cells relative to untreated cells at a concentration of 10 uM; type: functional, Cricetulus griseus; how it was run: as §1
DC3F/AD [6] = assay: Percent of cell viability remaining after incubating the cells with the modulator alone a concentration of 5 uM; type: functional, Cricetulus griseus; how it was run: as §2
KB [7] = assay: Percent of cell viability remaining after incubating the cells with the modulator alone; type: functional, Homo sapiens; parameters: concentration or dose not given beside the values; how it was run: as §2
KB [8] = assay: Increase in adriamycin uptake in modulator-treated cells relative to untreated KB-A1 cells at a concentration of 5 uM; type: functional, Homo sapiens; how it was run: as §1
KB [9] = assay: In vitro activity in KB-A1 cell line activity expressed as fold reversion (Ratio of IC50(adriamycin alone) / IC50(adriamycin + modulator) at a concentration of 5 uM; type: functional, Homo sapiens
How it was run: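 Human epidermoid KB-A1 cells (Pgp-overexpressing) were grown in RPMI 1640 with 10% FCS and 10 mM HEPES (pH 7.4). They were exposed for 4 days to adriamycin (nine graded concentrations, in triplicate) with or without 5 μM modulator. IC50 was read by the MTT assay. Fold reversion = IC50(ADR alone)/IC50(ADR + modulator).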

Row | Compound | Increase (DC3F/AD [1]) | Fold reversion (DC3F/AD [2]) | Fold reversion (DC3F/AD [3]) | Viability (DC3F/AD [4]) | Increase (DC3F/AD [5]) | Viability (DC3F/AD [6]) | Viability (KB [7]) | Increase (KB [8]) | Fold reversion (KB [9])
1 | C=CCNc1nc(NCC=C)nc(N2CCC(N(C)CC(c3ccccc3)c3ccccc3)CC2)n1 | 20.6 | 354 | 1418 | 85% | 27.9 | 88% |  |  | 
2 | C=CCNc1nc(NCC=C)nc(N2CCN(CCCC(c3ccc(F)cc3)c3ccc(F)cc3)CC2)n1 |  | 171 | <25 |  |  | 50% |  |  | 
3 | C=CCNc1nc(N)nc(N2CCC(NCC3c4ccccc4CCc4ccccc43)CC2)n1 | 6.7 | 421 |  |  | 11 | 92% | 122% | 16.3 | 89
4 | C=CCNc1nc(NCC=C)nc(NCC(O)CN2CCC(NCC3c4ccccc4CCc4ccccc43)CC2)n1 (stereo unspecified) | 10.5 | 1 |  |  | 12.6 | 98% |  | 5.5 | <25
5 | C=CCNc1nc(NCC=C)nc(NCC2CCN(CC3c4ccccc4CCc4ccccc43)CC2)n1 | 19.3 | 353 | <25 |  | 21 | 57% | 53% | 9.8 | 12
6 | C=CCNc1nc(NCC=C)nc(N2CCN(CCC(c3ccccc3)c3ccccc3)CC2)n1 | 0 | 42 | 598 | 64% | 1.2 | 72% |  |  | 
7 | C=CCNc1nc(NCC=C)nc(N2CCC(NCC3c4ccccc4CS(=O)(=O)c4ccccc43)CC2)n1 (stereo unspecified) |  | 27 | 2536 | 94% |  | 90% |  |  | 
8 | C=CCNc1cc(N2CCC(NCC(c3ccccc3)c3ccccc3)CC2)nc(NCC=C)n1 | 15.1 | 472 | <25 |  | 16.3 | 67% |  |  | 
9 | C=CCNc1nc(NCC=C)nc(N2CCC(NC(c3ccc(F)cc3)c3ccc(F)cc3)CC2)n1 | 16 | 388 | 1212 | 56% | 25.1 | 76% |  |  | 
10 | C=CCNc1nc(NCC=C)nc(N2CCC(NCC(c3ccccc3)(c3ccccc3)c3ccccc3)CC2)n1 |  | 57 | <25 |  |  | 59% |  |  | 
11 | C=CCNc1nc(NCC=C)nc(N2CCC(NCCC(c3ccc(OC)c(OC)c3)c3ccc(OC)c(OC)c3)CC2)n1 | 1.6 | 12 | 12 | 114% | 2.9 | 115% | 100% |  | 6
12 | C/C=C/CNc1nc(NC/C=C/C)nc(N2CCC(NC(c3ccc(F)cc3)c3ccc(F)cc3)CC2)n1.Cl.Cl |  | 146 | 339 | 43% |  | 82% |  |  | 
13 | C=CCNc1cc(N2CCC(NC(c3ccc(F)cc3)c3ccc(F)cc3)CC2)nc(NCC=C)n1.Cl.Cl |  | 1174 | <25 |  |  | 49% |  |  | 
14 | C=CCNc1nc(NCCC)nc(N2CCC(NC(c3ccc(F)cc3)c3ccc(F)cc3)CC2)n1.Cl.Cl | 19.8 |  | 2220 | 47% | 25.5 |  |  |  | 
15 | C=CCNc1nc(NCC=C)nc(N2CCC(SCCC(c3ccccc3)c3ccccc3)CC2)n1 | 8 | 41 | 248 | 79% | 19.7 | 85% |  |  | 
16 | C=CCNc1nc(NCC=C)nc(N2CCC(NC(c3ccccc3)c3ccc(F)cc3)CC2)n1.Cl (stereo unspecified) | 10.5 | 732 | 1796 | 54% | 19.4 | 72% |  |  | 
17 | C=CCNc1nc(NCC=C)nc(N2CCC(OC(c3ccc(F)cc3)c3ccc(F)cc3)CC2)n1.Cl | 11.4 | 290 | 969 | 56% | 16.1 | 70% |  |  | 

Row | Compound | Increase (DC3F/AD [1]) | Fold reversion (DC3F/AD [2]) | Fold reversion (DC3F/AD [3]) | Viability (DC3F/AD [4]) | Increase (DC3F/AD [5]) | Viability (DC3F/AD [6]) | Viability (KB [7]) | Increase (KB [8]) | Fold reversion (KB [9])
18 | C=CCNc1nc(NCCC)nc(N2CCC(NCCC(c3ccccc3)c3ccccc3)CC2)n1 | 17.9 | <25 | <25 |  | 27.2 |  |  |  | 
19 | C=CCNc1nc(NCC=C)nc(N2CCC(SC(c3ccccc3)c3ccccc3)CC2)n1 |  | 380 | 1202 | 76% | 28.3 | 90% |  |  | 
20 | C=CCNc1nc(NCC=C)nc(N2CCN(C(c3ccc(Cl)cc3)c3ccc(Cl)cc3)CC2)n1.CS(=O)(=O)O |  | 42 | 99 | 67% |  | 81% |  |  | 
21 | C=CCNc1nc(NCC=C)nc(NCC(O)CN2CCC(NC3c4ccccc4CCc4ccccc43)CC2)n1 (stereo unspecified) | 10.4 | 2 |  |  | 12.9 | 77% |  | 13 | <25
22 | C=CCNc1nc(NCC=C)nc(N2CCC(N(CC=C)C(c3ccc(F)cc3)c3ccc(F)cc3)CC2)n1 | 22.1 |  | 627 | 49% | 33.9 |  |  |  | 
23 | C=CCNc1nc(NCC=C)nc(NCCN2CCC(NCC3c4ccccc4CCc4ccccc43)CC2)n1 | 13.7 | 120 | <25 |  | 12.4 | 41% |  | 20.9 | <25
24 | C=CCNc1nc(NCC=C)nc(N2CCC(NCC3c4ccccc4CCc4cc(OC)ccc43)CC2)n1 (stereo unspecified) | 30.8 | 1913 | <25 |  |  | 73% | 83% | 72.6 | 264
25 | C=CCNc1nc(NCC=C)nc(N2CCN(NC(=O)C3c4ccccc4CCc4ccccc43)CC2)n1 | 9.5 | 138 | 2174 | 67% | 24.8 | 86% |  |  | 
26 | C=CCNc1nc(NCC=C)nc(N2CCC(NCC(c3ccccc3)c3ccccc3)CC2)n1 | 31.3 | 753 | 1540 | 77% | 34.7 | 90% |  |  | 
27 | C=CCNc1nc(NCC=C)nc(N2CCC(N(CC)C(c3ccc(F)cc3)c3ccc(F)cc3)CC2)n1 | 42.7 | 1008 | 1838 | 53% | 44.7 | 75% |  |  | 
28 | C=CCNc1nc(NCC=C)nc(NC2CCN(C(c3ccc(F)cc3)c3ccc(F)cc3)CC2)n1 |  | 1654 | <25 |  |  | 38% | 40% |  | 22
29 | C=CCNc1nc(NCC=C)nc(NCCN2CCC(NC3c4ccccc4CCc4ccccc43)CC2)n1 | 10.4 | 64 | <25 |  | 18.3 | 38% |  | 14.5 | <25
30 | C=CCNc1nc(NCC=C)nc(NN2CCN(C(c3ccc(F)cc3)c3ccc(F)cc3)CC2)n1 | 18.3 | 1932 | 5344 | 78% | 20.7 | 82% |  |  | 
31 | C=CCNc1nc(NCC=C)nc(N2CCC(NCC(c3cc(OC)cc(OC)c3)c3ccccc3C)CC2)n1 (stereo unspecified) | 24.7 | 1224 | <25 |  | 26.5 | 80% | 91% | 41.4 | 111
32 | C=CCNc1nc(NCC=C)nc(N2CCC(NCC(c3c(C)cccc3C)c3c(C)cccc3C)CC2)n1 | 28.9 | 93 | 374 | 84% | 35.5 | 100% |  |  | 
33 | C=CCNc1nc(NCC=C)nc(N2CCC(NCC34CCC(c5ccccc53)c3ccccc34)CC2)n1 | 20.2 | 96 | 422 | 87% | 30.7 | 90% |  | 22.2 | <25
34 | C=CCNc1nc(NCC=C)nc(N2CCC(NCCC(c3ccccc3)c3ccccc3)CC2)n1 | 21.5 | 220 | <25 |  | 29.8 | 50% |  |  | 

Reference: ChEMBL document CHEMBL1126298, “New triazine derivatives as potent modulators of multidrug resistance” (1992)
